# Calls of active or inactive are those of the source. The rule behind the calls is not given here.
# Assays:
# [1] = tested on: MDA-MB-231; experiment: Induction of methuosis in human MDA-MB-231 cells assessed as increase in vacuole formation at 10 uM after 24 hrs by phase contrast microscopic analysis relative to control; type: functional
# [2] = tested on: MDA-MB-231; experiment: Induction of methuosis in human MDA-MB-231 cells assessed as increase in vacuole formation at 1 uM after 24 hrs by phase contrast microscopic analysis relative to control; type: functional
# [3] = tested on: MDA-MB-231; experiment: Antiproliferative activity against human MDA-MB-231 cells after 48 hrs by crystal violet staining based microscopic method; type: functional, cell-based
# How it was run: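 MDA-MB-231 seeded, cultured 12 h, medium refreshed, then exposed to 0.1% DMSO or graded compound concentrations for 48 h; fixed in 4% paraformaldehyde 15 min at room temperature, stained with crystal violet, examined by optical microscopy and quantified.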
# [4] = tested on: MDA-MB-231; experiment: Induction of methuosis in human MDA-MB-231 cells assessed as macropinocytosis at 2 uM after 12 hrs by lucifer yellow CH staining based phase contrast fluorescent microscopic analysis; type: functional, cell-based
# How it was run: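 MDA-MB-231 incubated with 2 µM compound and Lucifer yellow together for 12 h, PBS-washed, imaged by phase contrast and confocal fluorescence.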
# [5] = tested on: MDA-MB-231; experiment: Induction of methuosis in human MDA-MB-231 cells assessed as macropinocytosis at 2 uM after 12 hrs by lyso-tracker red staining based phase contrast fluorescent microscopic analysis; type: functional, cell-based
# How it was run: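 MDA-MB-231 treated 2 µM for 12 h, then loaded with Lyso-tracker Red; phase-contrast and confocal fluorescence imaging.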
# [6] = tested on: MDA-MB-231; experiment: Induction of mitochondria originated vacuolization in human MDA-MB-231 cells at 2 uM after 12 hrs by Mito-tracker red staining based phase contrast fluorescent microscopic analysis; type: functional, cell-based
# How it was run: (§1)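 MDA-MB-231 attached overnight on glass-bottom dishes, treated with DMSO or 2 µM for 12 h, then loaded with ER-tracker or Mito-tracker Red; phase-contrast and confocal fluorescence imaging.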
# [7] = tested on: MDA-MB-231; experiment: Induction of methuosis in human MDA-MB-231 cells xenografted in Balb/c nude mouse assessed as vacuole formation in tumor at 20 mg/kg, iv administered once daily for 13 days measured 6 hrs post last dose by H and E staining based light microscopic method; type: functional, organism-based
# How it was run: (§2)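 Female BALB/c nude mice (4–6 weeks) injected subcutaneously with 5×10^6 MDA-MB-231 cells; at ~100 mm3 (length×width²×0.5) randomized (n = 6) and dosed iv by tail vein once daily at 5 or 20 mg/kg in 10% Kolliphor HS 15 in saline, or vehicle; tumor volume and weight measured daily; tumors excised 6 h after final dose, H&E stained.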
# [8] = tested on: MDA-MB-231; experiment: Induction of methuosis in human MDA-MB-231 cells assessed as increase in vacuole formation at 2 uM after 24 hrs in presence of pan-caspase inhibitor Z-VAD-FMK by optical microscopic analysis; type: functional, cell-based
# How it was run: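 Optical microscopy of MDA-MB-231 after 24 h with DMSO, 100 µM Z-VAD-FMK, 2 µM compound, or both.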
# [9] = tested on: MDA-MB-231; experiment: Induction of methuosis in human MDA-MB-231 cells assessed as increase in vacuole formation at 2 uM after 12 to 24 hrs by optical microscopic analysis; type: functional, cell-based
# How it was run: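 MDA-MB-231 treated with 2 µM and inspected by optical microscopy at successive times (12, 24, 48 h) for vesicle accumulation and vacuole fusion.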
# [10] = tested on: MDA-MB-231; experiment: Antiproliferative activity against human MDA-MB-231 cells at 2 uM after 48 hrs in presence of pan-caspase inhibitor Z-VAD-FMK by MTS assay; type: functional, cell-based
# How it was run: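 Cells pretreated 1 h with 100 µM Z-VAD-FMK, then 2 µM compound (0.1 µM staurosporine as comparator) alone or combined for 48 h; MTS viability, means ± SD of triplicates.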
# [11] = tested on: MDA-MB-231; experiment: Antiproliferative activity against human MDA-MB-231 cells at 2 uM after 48 hrs in presence of necrosis inhibitor necrostatin-1 by MTS assay; type: functional, cell-based
# How it was run: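 MDA-MB-231 given DMSO, 50 µM necrostatin-1, 2 µM compound, or combinations for 48 h; viability by MTS, means ± SD of triplicate samples.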
# [12] = tested on: MDA-MB-231; experiment: Antiproliferative activity against human MDA-MB-231 cells at 2 uM after 48 hrs in presence of autophagy inhibitor 3-MA by MTS assay; type: functional, cell-based
# How it was run: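 MDA-MB-231 given DMSO, 1 mM 3-MA, 2 µM compound, or the combination for 48 h; viability by MTS, means ± SD of triplicate samples.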
# [13] = tested on: MDA-MB-231; experiment: Induction of mitochondria originated vacuolization in human MDA-MB-231 cells assessed as mitochondrial swelling at 2 uM after 12 hrs by uranyl acetate or lead citrate staining based transmission electron microscopic analysis; type: functional, cell-based
# How it was run: (§3)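 MDA-MB-231 given DMSO or 2 µM for 12 h; fixed in 2.5% glutaraldehyde (0.1 M PBS pH 7.4, 4 °C, 3 h), post-fixed 1% OsO4, ethanol-dehydrated, Spurr's resin embedded; 70 nm sections stained with uranyl acetate or lead citrate, viewed by TEM for organelle swelling.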
# [14] = tested on: MDA-MB-231; experiment: Induction of endoplasmic reticulum originated vacuolization in human MDA-MB-231 cells at 2 uM after 12 hrs by ER-tracker staining based phase contrast fluorescent microscopic analysis; type: functional, cell-based; how it was run: as §1
# [15] = tested on: MDA-MB-231; experiment: Antitumor activity against human MDA-MB-231 cells xenografted in iv dosed Balb/c nude mouse assessed as tumor growth inhibition administered once daily for 13 days measured 6 hrs post last dose; type: functional, organism-based; how it was run: as §2
# [16] = tested on: MDA-MB-231; experiment: Induction of apoptosis in human MDA-MB-231 cells assessed as caspase-3 activation at 0.5 to 4 uM after 24 hrs; type: functional, cell-based
# How it was run: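 After 24 h exposure to DMSO, graded compound concentrations or staurosporine, MDA-MB-231 cells were harvested, lysed and caspase 3 activity measured with a commercial activity kit.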
# [17] = tested on: MDA-MB-231; experiment: Induction of methuosis in human MDA-MB-231 cells assessed as late endosomal marker Rab7 on vacuole membranes at 2 uM after 12 hrs by anti-Rab7 staining based immunofluorescent microscopic analysis
# [18] = tested on: MDA-MB-231; experiment: Induction of methuosis in human MDA-MB-231 cells assessed as increase in vacuole formation at 2 uM after 24 hrs in presence of autophagy inhibitor 3-MA by optical microscopic analysis; type: functional, cell-based
# How it was run: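 Optical microscopy of MDA-MB-231 after 24 h with DMSO, 1 mM 3-MA, 2 µM compound, or both.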
# [19] = tested on: MDA-MB-231; experiment: Induction of methuosis in human MDA-MB-231 cells assessed as increase in vacuole formation at 2 uM after 24 hrs in presence of necrosis inhibitor necrostatin-1 by optical microscopic analysis; type: functional, cell-based
# How it was run: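 Optical microscopy of MDA-MB-231 after 24 h with DMSO, 50 µM necrostatin-1, 2 µM compound, or both.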
# [20] = tested on: MDA-MB-231; experiment: Induction of endoplasmic reticulum originated vacuolization in human MDA-MB-231 cells assessed as endoplasmic reticulum swelling at 2 uM after 12 hrs by uranyl acetate or lead citrate staining based transmission electron microscopic analysis; type: functional, cell-based; how it was run: as §3
# [21] = tested on: MDA-MB-231; experiment: Induction of apoptosis in human MDA-MB-231 cells assessed as PARP cleavage at 0.5 to 4 uM after 24 hrs by Western blot analysis; type: functional, cell-based
# How it was run: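 MDA-MB-231 treated 24 h with DMSO, graded compound concentrations or staurosporine; lysed, equal protein separated by 10–15% SDS-PAGE, PVDF transfer, probed for PARP and cleaved PARP, ECL detection.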
SMILES,Activity [1],Activity [2],other results
Cc1ccc(C(=O)Nc2cccc(C(F)(F)F)c2)cc1Nc1cc(-c2cccnc2)nc2c1ccn2C,70.96%,3.63%,
Cc1ccc(NC(=O)c2cccc(C(F)(F)F)c2)cc1Nc1cc(-c2cccnc2)nc2[nH]ccc12,,,Activity [3]: Dose-dependent effect; Activity [4]: Active; Activity [5]: Active; Activity [6]: inactive; Activity [7]: Active; Activity [8]: Active; Activity [9]: Active; Activity [10]: Active; Activity [11]: Active; Activity [12]: Active; Activity [13]: inactive; Activity [14]: inactive; TGI [15]: Dose-dependent effect; Activity [16]: inactive; Activity [17]: Active; Activity [18]: Active; Activity [19]: Active; Activity [20]: inactive; Activity [21]: inactive
Cc1ccc(NC(=O)c2cccc(C(F)(F)F)c2)cc1Nc1cc(-c2cccnc2)nc2c1ccn2C,96.27%,16.08%,
Cc1ccc(C(=O)Nc2cccc(C(F)(F)F)c2)cc1Nc1cc(-c2cccnc2)nc2[nH]ccc12,99.42%,70.29%,
Cc1ccc(NC(=O)c2cccc(C(F)(F)F)c2)cc1Nc1cc(-c2ccsc2)nc2[nH]ccc12,0.21%,0%,
Cc1ccc(C(=O)Nc2cc(C(F)(F)F)cc(C(F)(F)F)c2)cc1Nc1cc(-c2cccnc2)nc2[nH]ccc12,0%,0%,
Cc1ccc(C(=O)Nc2cccc(C(F)(F)F)c2)cc1Nc1cc(-c2ccncc2)nc2[nH]ccc12,1.94%,0%,
Cc1ccc(NC(=O)c2cccc(C(F)(F)F)c2)cc1Nc1cc(-c2cccc(Cl)c2)nc2[nH]ccc12,0.33%,0.03%,
Cc1ccc(NC(=S)Nc2cccc(C(F)(F)F)c2)cc1Nc1cc(-c2cccnc2)nc2[nH]ccc12,87.3%,1.26%,
Cc1ccc(C(=O)N2CCOCC2)cc1Nc1cc(-c2cccnc2)nc2[nH]ccc12,0%,0%,
Cc1cccc(NC(=O)c2ccc(C)c(Nc3cc(-c4cccnc4)nc4[nH]ccc34)c2)c1,97.68%,11.24%,
Cc1ccc(C(=O)Nc2cccc(Cl)c2)cc1Nc1cc(-c2cccnc2)nc2[nH]ccc12,96.75%,19.49%,
Cc1ccc(NC(=O)c2cccc(C(F)(F)F)c2)cc1Nc1cc(-c2cccc(N)c2)nc2[nH]ccc12,1.63%,0.27%,
O=C(Nc1cccc(Nc2cc(-c3cccnc3)nc3[nH]ccc23)c1)c1cccc(C(F)(F)F)c1,98.98%,96.61%,
COc1cccc(NC(=O)c2ccc(C)c(Nc3cc(-c4cccnc4)nc4[nH]ccc34)c2)c1,100%,76.86%,
Cc1cc(NC(=O)c2ccc(C)c(Nc3cc(-c4cccnc4)nc4[nH]ccc34)c2)n(C)n1,95.24%,2.48%,
Cc1ccc(NC(=O)c2cccc(C(F)(F)F)c2)cc1Nc1cc(-c2ccccc2)nc2[nH]ccc12,0%,0%,
Cc1ccc(NC(=O)c2cccc(C(F)(F)F)c2)cc1Nc1cc(-c2ccoc2)nc2[nH]ccc12,0%,0.24%,
O=C(Nc1cccc(C(F)(F)F)c1)c1cccc(Nc2cc(-c3cccnc3)nc3[nH]ccc23)c1,80.23%,3.78%,
Cc1ccc(C(=O)Nc2cccc(OC(F)(F)F)c2)cc1Nc1cc(-c2cccnc2)nc2[nH]ccc12,99.66%,38.57%,
Cc1ccc(C(=O)Nc2cc(CN3CCN(C)CC3)cc(C(F)(F)F)c2)cc1Nc1cc(-c2cccnc2)nc2[nH]ccc12,0%,0.62%,
Cc1ccc(NC(=O)c2cccc(C(F)(F)F)c2)cc1Nc1cc(-c2ccncc2)nc2[nH]ccc12,96.34%,1.46%,
